Measurements published in ChEMBL document CHEMBL1126582, “Symmetry-based inhibitors of HIV protease. Structure-activity studies of acylated 2,4-diamino-1,5-diphenyl-3-hydroxypentane and 2,5-diamino-1,6-diphenylhexane-3,4-diol” (J Med Chem, 1993).
≈ marks a conversion by molar mass, not a printed value.

How the values were obtained:
[1] = Estimated solubility (buffer pH 7.4); type: ADME; conditions: read-out: S
In short: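 Solubility was estimated in pH 7.4 phosphate buffer.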

[2] = target: Human immunodeficiency virus type 1 protease (Human immunodeficiency virus 1, UniProt Q72874); assay: Inhibition of purified recombinant HIV-1 protease in a fluorogenic assay
In short: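 Purified recombinant HIV-1 protease, with cleavage of the fluorogenic substrate DABCYL-[…]-Pro-Ile-Val-Gln-EDANS as read-out. Value is the inhibitor concentration giving 50% inhibition of protease activity.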

[3] = In vitro for cytotoxicity in MT-4 lymphocytes in the absence of HIV infection; type: cell-based, MT4; conditions: human
In short: (§1)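 Uninfected MT-4 lymphocytes were cultured with compound. CC50 is the concentration at which 50% of cells remain viable.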

MT4 [4] = assay: Compound was tested in vitro for inhibition of cytopathic effect of HIV-1 3B in MT-4 lymphocytes; No effect; type: functional, cell-based, Homo sapiens
In short: (§2)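 MT-4 lymphocytes were infected with HIV-1 3B at an MOI of either 0.001 or 0.032 tissue culture infective dose per cell. EC50 is the concentration preventing 50% of viral cytopathic effect, from a single triplicate assay. No effect means no activity up to 100 μM or up to the cytotoxic concentration.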

[5] = system: Human immunodeficiency virus 1; assay: Compound was tested in vitro for inhibition of cytopathic effect of HIV-1 3B in MT-4 lymphocytes; type: functional, organism-based; in short: as §2
[6] = system: Human immunodeficiency virus 1; assay: In vitro for inhibition of cytopathic effect of HIV-1 3B in MT-4 lymphocytes.; type: functional, organism-based; in short: as §2
MT4 [7] = assay: In vitro for cytotoxicity in MT-4 lymphocytes in the absence of HIV infection.; type: functional; conditions: Homo sapiens; in short: as §1

EC50 [6] [nM] | SMILES | solubility [1] [µg/mL] | IC50 [2] [nM] | CC50 [3] [nM] | EC50 (MT4 [4]) | EC50 [5] [nM] | CC50 (MT4 [7]) [nM]
 | CC(C)[C@H](NC(=O)OCCN1CCCC1)C(=O)N[C@@H](Cc1ccccc1)[C@@H](O)[C@H](Cc1ccccc1)NC(=O)[C@H](NC(=O)OCc1ccccc1)C(C)C | 19 (≈ 25.5 µM) | 14 | 21000 | Not Active |  | 
 | CC(C)[C@H](NS(=O)(=O)CCc1ccncc1)C(=O)N[C@@H](Cc1ccccc1)[C@@H](O)[C@H](O)[C@H](Cc1ccccc1)NC(=O)[C@H](NS(=O)(=O)CCc1ccncc1)C(C)C | 32 (≈ 38.2 µM) | 24 | > 100000 |  | 16000 | 
 | CC(C)[C@H](NC(=O)CCc1cccnc1)C(=O)N[C@@H](Cc1ccccc1)C(O)[C@H](Cc1ccccc1)NC(=O)[C@H](NC(=O)CCc1cccnc1)C(C)C (stereo partly specified) |  | 22 | 55000 |  | 10000 | 
 | CC(C)[C@H](NS(=O)(=O)CCc1ccncc1)C(=O)N[C@@H](Cc1ccccc1)[C@@H](O)[C@@H](O)[C@H](Cc1ccccc1)NC(=O)[C@H](NS(=O)(=O)CCc1ccncc1)C(C)C | 5.6 (≈ 6.69 µM) | 5.7 | > 100000 |  | 17000 | 
 | CC(C)[C@H](NC(=O)N(C)Cc1nccs1)C(=O)N[C@@H](Cc1ccccc1)[C@H](O)[C@@H](O)[C@H](Cc1ccccc1)NC(=O)[C@H](NC(=O)N(C)Cc1csc(N)n1)C(C)C | 196 (≈ 238 µM) | < 1 | > 100000 |  | 1600 | 
 | CC(C)[C@H](NC(=O)C1Cc2ccccc2CN1)C(=O)N[C@@H](Cc1ccccc1)C(O)[C@H](Cc1ccccc1)NC(=O)[C@H](NC(=O)C1Cc2ccccc2CN1)C(C)C (stereo partly specified) |  | 7.1 | 6400 | Not Active |  | 
 | CC(C)[C@H](NC(=O)OCC1CCCN(C)C1)C(=O)N[C@@H](Cc1ccccc1)[C@@H](O)[C@H](Cc1ccccc1)NC(=O)[C@H](NC(=O)OCc1ccccc1)C(C)C (stereo partly specified) | 31 (≈ 40.9 µM) | 13 | 17000 | Not Active |  | 
 | CC(C)[C@H](NS(=O)(=O)CCc1ccccn1)C(=O)N[C@@H](Cc1ccccc1)[C@H](O)[C@H](O)[C@H](Cc1ccccc1)NC(=O)[C@H](NS(=O)(=O)CCc1ccccn1)C(C)C | 0.047 (≈ 0.0561 µM) | 1.6 | > 100000 |  | 1800 | 
 | CC(C)[C@H](NC(=O)CCc1cccnc1)C(=O)N[C@@H](Cc1ccccc1)[C@@H](O)[C@@H](O)[C@H](Cc1ccccc1)NC(=O)[C@H](NC(=O)CCc1cccnc1)C(C)C |  | 1.5 | > 100000 |  | 9500 | 
 | CC(C)[C@H](NC(=O)N1CCN(Cc2ccccc2)CC1)C(=O)N[C@@H](Cc1ccccc1)[C@H](O)[C@H](O)[C@H](Cc1ccccc1)NC(=O)[C@H](NC(=O)N1CCN(Cc2ccccc2)CC1)C(C)C | 1.7 (≈ 1.88 µM) | 9 | > 100000 |  | 9400 | 
 | CC(C)[C@H](NS(=O)(=O)CCc1ccncc1)C(=O)N[C@@H](Cc1ccccc1)[C@H](O)[C@H](O)[C@H](Cc1ccccc1)NC(=O)[C@H](NS(=O)(=O)CCc1ccncc1)C(C)C | 55 (≈ 65.7 µM) | 13 | > 100000 |  | 19000 | 
 | CC(C)[C@H](NC(=O)CCc1ccccn1)C(=O)N[C@@H](Cc1ccccc1)C(O)[C@H](Cc1ccccc1)NC(=O)[C@H](NC(=O)CCc1ccccn1)C(C)C (stereo partly specified) |  | 12 | > 100000 |  | 2200 | 
 | CC(C)[C@H](NC(=O)OCCN1CCOCC1)C(=O)N[C@@H](Cc1ccccc1)[C@@H](O)[C@@H](O)[C@H](Cc1ccccc1)NC(=O)[C@H](NC(=O)OCCN1CCOCC1)C(C)C | 132 (≈ 162 µM) | 20 | > 100000 |  | 14000 | 
 | CC(C)[C@H](NC(=O)N(C)Cc1cscn1)C(=O)N[C@@H](Cc1ccccc1)[C@H](O)[C@@H](O)[C@H](Cc1ccccc1)NC(=O)[C@H](NC(=O)N(C)Cc1csc(N)n1)C(C)C | 331 (≈ 403 µM) | < 1 | > 100000 |  | 1500 | 
220 | CC(C)[C@H](NC(=O)N(C)Cc1ccccn1)C(=O)N[C@@H](Cc1ccccc1)[C@H](O)[C@@H](O)[C@H](Cc1ccccc1)NC(=O)[C@H](NC(=O)N(C)Cc1nccs1)C(C)C | 10.9 (≈ 13.6 µM) | < 1 |  |  |  | > 100000
 | CC(C)[C@H](NC(=O)OCc1ccncc1)C(=O)N[C@@H](Cc1ccccc1)[C@@H](O)[C@H](Cc1ccccc1)NC(=O)[C@H](NC(=O)OCc1ccccc1)C(C)C | 0.8 (≈ 1.08 µM) | 7 | > 100000 |  | 10000 | 
630 | CC(C)[C@H](NC(=O)N(C)Cc1cscn1)C(=O)N[C@@H](Cc1ccccc1)[C@@H](O)[C@@H](O)[C@H](Cc1ccccc1)NC(=O)[C@H](NC(=O)N(C)Cc1cscn1)C(C)C | 286 (≈ 354 µM) | < 1 |  |  |  | > 100000
1900 | CC(C)[C@H](NC(=O)N(C)Cc1nc2ccccc2[nH]1)C(=O)N[C@@H](Cc1ccccc1)[C@H](O)[C@H](O)[C@H](Cc1ccccc1)NC(=O)[C@H](NC(=O)N(C)Cc1nc2ccccc2[nH]1)C(C)C | 18 (≈ 20.6 µM) | < 1 |  |  |  | 31000
500 | CC(C)[C@H](NC(=O)N(C)Cc1cscn1)C(=O)N[C@@H](Cc1ccccc1)[C@H](O)[C@H](O)[C@H](Cc1ccccc1)NC(=O)[C@H](NC(=O)N(C)Cc1cscn1)C(C)C | 6.5 (≈ 8.05 µM) | < 1 |  |  |  | > 100000
110 | CC(C)[C@H](NC(=O)OCc1ccccc1)C(=O)N[C@@H](Cc1ccccc1)[C@@H](O)[C@@H](O)[C@H](Cc1ccccc1)NC(=O)[C@H](NC(=O)OCc1ccccc1)C(C)C | < 0.03 | < 1 |  |  |  | > 100000
200 | CC(C)[C@H](NC(=O)N(C)Cc1ccccn1)C(=O)N[C@@H](Cc1ccccc1)[C@H](O)[C@@H](O)[C@H](Cc1ccccc1)NC(=O)[C@H](NC(=O)N(C)Cc1cscn1)C(C)C | 1 (≈ 1.25 µM) | < 1 |  |  |  | > 100000
560 | CC(C)[C@H](NC(=O)N(C)Cc1ccccn1)C(=O)N[C@@H](Cc1ccccc1)[C@H](O)[C@@H](O)[C@H](Cc1ccccc1)NC(=O)[C@H](NC(=O)N(C)Cc1csc(N)n1)C(C)C | 386 (≈ 473 µM) | < 1 |  |  |  | > 100000
 | CC(C)[C@H](NC(=O)N1CCOCC1)C(=O)N[C@@H](Cc1ccccc1)[C@H](O)[C@H](O)[C@H](Cc1ccccc1)NC(=O)[C@H](NC(=O)N1CCOCC1)C(C)C |  | 43 | > 100000 |  | 88000 | 
230 | CC(C)[C@H](NC(=O)OCc1ccccn1)C(=O)N[C@@H](Cc1ccccc1)[C@H](O)[C@H](O)[C@H](Cc1ccccc1)NC(=O)[C@H](NC(=O)OCc1ccccn1)C(C)C | 0.21 (≈ 0.273 µM) | < 1 |  |  |  | > 100000
 | CC(C)[C@H](NS(=O)(=O)CCc1ccccn1)C(=O)N[C@@H](Cc1ccccc1)[C@@H](O)[C@@H](O)[C@H](Cc1ccccc1)NC(=O)[C@H](NS(=O)(=O)CCc1ccccn1)C(C)C | 26 (≈ 31.1 µM) | < 1 | > 100000 |  | 2000 | 
 | CC(C)[C@H](NC(=O)N(C)Cc1csc(N)n1)C(=O)N[C@@H](Cc1ccccc1)[C@@H](O)[C@H](O)[C@H](Cc1ccccc1)NC(=O)[C@H](NC(=O)N(C)Cc1csc(N)n1)C(C)C | 184 (≈ 220 µM) | < 1 | > 100000 |  | 2300 | 
 | CC(C)[C@H](NS(=O)(=O)CCc1ccccn1)C(=O)N[C@@H](Cc1ccccc1)[C@@H](O)[C@H](O)[C@H](Cc1ccccc1)NC(=O)[C@H](NS(=O)(=O)CCc1ccccn1)C(C)C |  | < 1 | > 100000 |  | 1500 | 
 | CC(C)[C@H](NC(=O)N1CCN(Cc2ccccc2)CC1)C(=O)N[C@@H](Cc1ccccc1)[C@@H](O)[C@@H](O)[C@H](Cc1ccccc1)NC(=O)[C@H](NC(=O)N1CCN(Cc2ccccc2)CC1)C(C)C | 9 (≈ 9.96 µM) | 7.8 | 17000 |  | 4300 | 
 | CC(C)[C@H](NC(=O)OCCN1CCOCC1)C(=O)N[C@@H](Cc1ccccc1)[C@@H](O)[C@H](Cc1ccccc1)NC(=O)[C@H](NC(=O)OCc1ccccc1)C(C)C | 6.8 (≈ 8.95 µM) | 9 | > 100000 |  | 6900 | 
 | CC(C)[C@H](NC(=O)N1CCN(c2ccccc2)CC1)C(=O)N[C@@H](Cc1ccccc1)[C@@H](O)[C@@H](O)[C@H](Cc1ccccc1)NC(=O)[C@H](NC(=O)N1CCN(c2ccccc2)CC1)C(C)C | 1 (≈ 1.14 µM) | 1.4 | 18000 |  | 1700 | 

SMILES | EC50 [6] [nM] | solubility [1] [µg/mL] | IC50 [2] [nM] | CC50 [3] [nM] | EC50 (MT4 [4]) | EC50 [5] [nM] | CC50 (MT4 [7]) [nM]
CC(C)[C@H](NC(=O)NCc1ccccn1)C(=O)N[C@@H](Cc1ccccc1)C(O)[C@H](Cc1ccccc1)NC(=O)[C@H](NC(=O)NCc1ccccn1)C(C)C (stereo partly specified) | 6100 | 53 (≈ 71.9 µM) | 10 |  |  |  | > 100000
CC(C)[C@H](NC(=O)/C=C/c1cccnc1)C(=O)N[C@@H](Cc1ccccc1)[C@@H](O)[C@@H](O)[C@H](Cc1ccccc1)NC(=O)[C@H](NC(=O)/C=C/c1cccnc1)C(C)C | 6200 | 23 (≈ 30.2 µM) | 5.3 |  |  |  | > 100000
CC(C)[C@H](NC(=O)N(C)Cc1nccs1)C(=O)N[C@@H](Cc1ccccc1)[C@@H](O)[C@H](O)[C@H](Cc1ccccc1)NC(=O)[C@H](NC(=O)N(C)Cc1nccs1)C(C)C | 390 | 101 (≈ 125 µM) | < 1 |  |  |  | > 100000
